# Screens as filed in PubChem.
# The sample as a whole holds a higher share of hits than the screen did.
# Redox H2O2 prof – compounds producing H2O2 with reducing agent – biochemical, NIH compound library profiling, artefact control for MLSCN library redox annotation, primary screen | DTT-dependent redox cycling H2O2, phenol red/HRP absorbance; 100% = 100 µM peroxide control, 0% = buffer | activation, % at 10 µM | actives 0.03% (n = 200,000) | AID 878, 2007;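 active means activation of at least 50% relative to the plate's high and low controls in the primary single-dose screen; inactive means activation below 50%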;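 further: compound incubated with DTT at 0.8 mM final as the reducing agent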
# Lipid droplet – inhibitors of hepatocyte lipid droplet formation, primary screen, imaging, high-throughput imaging, BODIPY stain. AML12 mouse hepatocytes, oleate lipid droplets. inhibition, % at 6.5 µM. actives 0.4% (n = 240,000). AID 1656, 2009;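 active means lipid droplet intensity inhibited by at least 50%, with more than 500 cells counted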
#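 Material – AML12 mouse liver cells · Also added – oleate loading, 100 µM · Compound dosing – 6.5 µM single-point dosing · Times – overnight treatment with compound plus oleate · Measured by – fluorescence imaging, 20x objective, two fields per well · Read-out – percent inhibition of filter-corrected integrated lipid droplet intensity per well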
# MPTP inh – mitochondrial permeability transition pore inhibitors, primary screen, biochemical, isolated mouse mitochondria, absorbance. Ca2+ swelling absorbance, 30 min. inhibition, % at 10 µM. actives 1.4% (n = 360,000);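 active means inhibition of 50% or more, scaled per plate between neutral and stimulator controls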;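 further: 0% = DMSO wells given calcium and 100% = 1 mM EGTA wells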
# T cruzi repl – inhibitors of intracellular T. cruzi growth, primary screen, luminescence, NIH3T3 host cells; actives 1.4% (n = 300,000); inhibition, % (no concentration beside the values); T. cruzi beta-gal in NIH3T3, 90 h; AID 1885, 2009;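 active means mean inhibition across valid replicates above about 55%, limit read from the data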;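 further: signal also drops with host cell toxicity which is not excluded here; 0% = plate median of DMSO wells and 100% = zero luminescence signal; higher percent means less beta-gal luminescence so fewer parasites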
#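 System: NIH/3T3 fibroblasts plus reporter T. cruzi. Medium: DMEM plus 2% FBS. Probe or stimulus: 5000 reporter trypomastigotes per well. Compound: single 50 nL compound addition per well in DMSO. Incubation: co-culture of at least 90 h after 3 h attachment. Detection: GalScreen β-gal luminescence, detergent lysis, 60 min. Evaluation: parasite load inhibition, %.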
# Lmaj promast – Leishmania major promastigote growth inhibition, primary screen; Leishmania major promastigotes, resazurin fluorescence viability; inhibition, % at 10 µM; actives 9% (n = 200,000); in the data active means inhibition above about 50%;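 further: promastigotes grown with compound for 44 hours at 28 °C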
# Starred values were filed as active, the others as inactive; nt = not tested or not shown.
SMILES,Redox H2O2 prof,Lipid droplet,MPTP inh,T cruzi repl,Lmaj promast
COc1cc(/C=C(/C(=O)c2cccs2)c2nc3ccccc3[nH]2)cc(OC)c1O,-1.0,4.2,3.5,52.5,100.4*
CCCCNC(=O)CCC(=O)NNc1nc2ccccc2c2nc(-c3ccccc3)nn12,-0.5,0.9,-0.6,-7.1,-4.0
COc1ccc(NC(=O)C2CCN(S(=O)(=O)c3c(C)noc3C)CC2)cc1,nt,12.4,-1.3,2.6,nt
O=C(Nc1ccc(C2CC2(Cl)Cl)cc1)c1ccccc1Br (stereo unspecified),0.3,-3.3,1.3,13.6,83.5*
Cc1ccc2oc(Nc3nc(-c4ccccc4)cc(=O)[nH]3)nc2c1,-1.8,-99.9,nt,74.8*,98.3*
O=C(Nc1ccc2nc3n(c(=O)c2c1)CCCCC3)C(=O)N1CCN(c2ccc(F)cc2)CC1,nt,13.3,-1.9,1.8,nt
CN(CC(=O)Nc1cccc(F)c1)C(=O)CCCN1C(=O)c2cccc3cccc(c23)C1=O,nt,nt,-1.6,10.4,nt
C=CCSc1nc2sc3c(c2c(=O)n1-c1ccccc1)CCN(C)C3,nt,nt,0.6,56.1*,nt
CC1CCCN(CCOc2ccc(Br)cc2)C1 (stereo unspecified),-0.1,1.2,0.0,0.7,51.3*
CC(O)CNc1nc2ccccc2n1-c1ncnc2sc3c(c12)CCC3 (stereo unspecified),2.3,nt,31.7,37.7,73.7*
N#C/C(=C\c1cccc(O)c1)C(=O)Nc1ccc2c(c1)OCCO2,nt,0.3,4.3,-2.3,nt
COc1cc(Cl)nn(-c2ccccc2)c1=O,1.4,32.8,7.9,-7.4,6.4
COc1ccc(NC(=O)Cn2nnc(-c3ccccc3NS(=O)(=O)c3ccc(OC)cc3)n2)cc1,-0.1,-14.2,2.7,18.5,68.8*
O=C(CSc1nnc(CNC(=O)c2cccs2)o1)Nc1ccccc1C(F)(F)F,nt,18.0,-0.7,17.7,nt
Cc1cn([C@H]2C[C@H](O)[C@@H](CCC(=O)NCCc3cccs3)O2)c(=O)[nH]c1=O,nt,nt,-3.3,nt,nt
Cc1cc2oc(=O)c(CC(=O)NCCCN(C)C)c(C)c2c2occ(C(C)(C)C)c12,nt,-10.9,nt,59.2*,nt
O=C(c1cc(-c2ccncc2)nc2ccc(Cl)cc12)N1CCN(Cc2ccc3c(c2)OCO3)CC1,0.0,nt,-1.2,71.7*,81.3*
O=C(Nc1ccc2nc(-c3ccco3)[nH]c2c1)c1ccco1,0.1,-0.3,-1.6,0.6,12.8
Cc1ccc(/C=C/C(O)=C2/C(=O)N(C)C3(C)CC2c2ccccc2O3)cc1 (stereo unspecified),-7.8,nt,0.7,34.3,78.7*
OC(CNC1CCCC1)COc1ccc(-c2ccccc2)cc1 (stereo unspecified),-1.2,nt,2.0,39.5,98.0*
CS(=O)(=O)c1ccc2nc(NC(=O)CCNC(=O)c3ccc(Cl)cc3)sc2c1,nt,nt,-0.5,nt,nt
CCOC(=O)c1ccc(NC(=S)N(CCCN(CC)CC)Cc2ccco2)cc1,-0.4,39.9,-0.8,7.4,99.7*
CCC(=O)Nc1ccc2nc(C3CC3)n(Cc3ccc(C(C)(C)C)cc3)c(=O)c2c1,nt,-0.1,7.4,57.6*,nt
CCCOc1cc(N)ccc1C(=O)OCCN(CC)CC,nt,nt,-0.8,nt,nt
CCOc1ccc(NC(=S)N2CCCN(Cc3cccc(Cl)c3)C2)cc1,-0.2,-13.1,3.5,36.3,82.2*
SMILES,Redox H2O2 prof,Lipid droplet,MPTP inh,T cruzi repl,Lmaj promast
CCOC(=O)c1ccc(Oc2nc(NC)nc(Nc3ccccc3)n2)cc1,0.6,-23.3,2.2,23.1,97.2*
CCCCNC(=O)COC(=O)c1ccccc1F,nt,-10.0,0.2,-2.0,nt
COc1ccc(OCC(O)CNC(=O)c2c(-c3ccccc3)noc2C)cc1 (stereo unspecified),nt,nt,1.8,-6.4,nt
O=C(c1ccco1)N1CCN(C(c2cccs2)c2nnnn2C2CCCC2)CC1 (stereo unspecified),5.5,5.9,-0.3,-1.6,40.4
COc1ccccc1CC(=O)NC1CCCCCC1,nt,nt,-0.1,-2.7,nt
COc1ccccc1C(=O)NC(=S)Nc1ccc(N2CCCC2)cc1,0.7,5.4,1.3,55.9*,1.3
CCn1c(SCc2nc(-c3cccs3)no2)nnc1-c1c[nH]c2ccccc12,-2.8,1.1,-1.1,15.5,72.2*
CCC(=O)Nc1ccc(N2CCN(S(C)(=O)=O)CC2)cc1,-0.3,10.2,5.0,-17.8,67.0*
CCN(CC)CCCOc1ccc(Cl)c(Cl)c1,0.2,-4.1,-0.3,51.6,83.4*
CC(=O)NCCn1c(SCc2cc(F)ccc2F)nc2ccccc2c1=O,1.8,nt,2.2,68.2*,5.1
O=C(NNc1nc2cc3c(cc2s1)OCO3)c1ccc(F)cc1,0.6,-5.3,1.5,-3.7,77.1*
CCCN1CCN(C(=S)Nc2ccc(SC(F)F)cc2)CC1,0.4,4.4,1.0,10.1,90.5*
O=C(NCCc1ccco1)C(=O)NCC1OCCCN1S(=O)(=O)c1ccccc1 (stereo unspecified),nt,-1.2,-0.4,-6.6,nt
CCOc1ccc(CCNC(=O)COC(=O)c2nc(Cl)ccc2Cl)cc1OCC,nt,nt,-1.0,-1.0,nt
c1csc(CNc2nc(-c3cccs3)nc3ccccc23)c1,-0.4,0.3,3.3,44.4,82.8*
O=C(COc1ccc(F)cc1Cl)Nc1nc(-c2ccccn2)cs1,nt,nt,-0.2,75.6*,nt
CC(C)CNC(=O)COC(=O)CNC(=O)c1cc(Cl)cc([N+](=O)[O-])c1,0.0,8.8,-0.7,-0.4,-5.0
Cc1nn(-c2ccccc2)c(Cl)c1CN(C(=O)CCl)c1ccc(Cl)cc1,0.0,-25.8,2.8,15.4,100.4*
OCC1CCCN(Cc2ccc(-c3ccccc3)cc2)C1 (stereo unspecified),0.0,nt,-0.9,29.4,95.6*
S=c1[nH]c(-c2ccc(Cl)cc2)cs1,0.4,-14.3,-0.7,-18.2,66.7*
Cc1cccc2sc(N(CCCN(C)C)C(=O)CN3C(=O)c4ccccc4C3=O)nc12,-0.7,8.4,2.1,45.4,4.8
Cc1c(Cl)cccc1NC(=S)N1CCN(C(=O)C2CCCO2)CC1 (stereo unspecified),-0.2,18.3,0.3,-13.6,-3.6
N#Cc1cc(C(=O)c2cc(Cl)ccc2O)cn(-c2ccccc2)c1=O,0.0,-25.7,-0.8,12.9,2.7
Cc1ccc(OCC2Cn3c(nc4c3c(=O)[nH]c(=O)n4C)O2)cc1C (stereo unspecified),nt,-26.0,-0.5,-7.4,nt
CCOC(=O)C1CCCN(CC(O)COc2ccc(OC)cc2C(C)(C)C)C1 (stereo unspecified),1.8,nt,0.5,20.9,39.6
Cc1cc(N/N=C2\CC(C)CC(C)(C)C2)nc2ccccc12 (stereo unspecified),-0.7,18.6,1.1,45.0,98.8*
